Results collected from several papers.
Target: Serine/threonine-protein kinase BRSK2 (BRSK2, Homo sapiens, UniProt Q8IWQ3)
Residues used in one study (Q8IWQ3 1-736): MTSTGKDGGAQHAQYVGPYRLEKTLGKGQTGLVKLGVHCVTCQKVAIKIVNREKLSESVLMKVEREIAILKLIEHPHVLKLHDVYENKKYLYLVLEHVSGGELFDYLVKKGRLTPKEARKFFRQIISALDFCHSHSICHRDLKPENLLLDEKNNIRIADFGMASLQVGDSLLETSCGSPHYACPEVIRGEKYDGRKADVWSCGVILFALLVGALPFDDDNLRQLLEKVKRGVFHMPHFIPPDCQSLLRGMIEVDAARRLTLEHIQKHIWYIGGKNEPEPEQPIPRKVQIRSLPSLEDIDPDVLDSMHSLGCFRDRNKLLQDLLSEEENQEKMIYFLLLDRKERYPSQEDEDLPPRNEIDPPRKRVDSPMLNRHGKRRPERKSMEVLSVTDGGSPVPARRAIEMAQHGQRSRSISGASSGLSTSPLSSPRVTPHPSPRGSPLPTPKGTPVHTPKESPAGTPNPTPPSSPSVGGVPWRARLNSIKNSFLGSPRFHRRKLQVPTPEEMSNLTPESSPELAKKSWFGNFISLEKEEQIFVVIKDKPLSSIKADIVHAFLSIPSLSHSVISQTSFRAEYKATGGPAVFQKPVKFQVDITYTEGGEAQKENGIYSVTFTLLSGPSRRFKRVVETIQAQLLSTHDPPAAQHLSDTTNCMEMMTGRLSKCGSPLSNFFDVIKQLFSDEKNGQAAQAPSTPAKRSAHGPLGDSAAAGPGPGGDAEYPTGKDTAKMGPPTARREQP

N#CC1(c2ccccn2)CCN(Cc2cc(C(=O)O)c(=O)n3ccccc23)CC1  remaining binding (cell-free assay; competition with immobilised ligand; 1 µM): 100%
Cc1nn(C)cc1-c1nc2c(N3CCN(Cc4ccc(Cl)cc4)CC3)c(Cl)cnc2[nH]1  remaining binding (binding; competition with immobilised ligand; 1 µM): 100%
Nc1ncc(-c2nc(N3CCOCC3)nc(N3CCOCC3)n2)c(C(F)F)n1  remaining binding (binding; competition with immobilised ligand; 10 µM): 92%
Cn1cncc1[C@@](O)(COc1ccc(C#N)cc1-c1ccc(OC(F)(F)F)cc1)c1ccc(C#N)cc1  remaining binding (cell-free assay; competition with immobilised ligand; 1 µM): 100%
CC(C)(C)c1cc(C=C(C#N)C#N)cc(Br)c1O  remaining activity (enzyme activity; inhibitor; 0.5 µM): 94.5%
COc1ncccc1-c1cnn2ccc(N3CCN(C(=O)OC(C)C)CC3)nc12  remaining binding (binding; competition with immobilised ligand; 1 µM): 82%
COc1cc(Nc2ncc(F)c(Nc3ccc4c(n3)NC(=O)C(C)(C)O4)n2)cc(OC)c1OC  inhibition (binding; competition with immobilised ligand; 10 µM): 0%
O=c1[nH]c2ccccc2n1C1CCN(Cc2ccc(-c3[nH]c4cc5ncnc5cc4nc3-c3ccccc3)cc2)CC1  remaining signal (cell-free assay; 0.5 µM): 106%
